Here are results for ten compounds from PMC10350030 (bioRxiv, 2023).

Data set [1] deals with FAM-Aβ42 (Homo sapiens, UniProt P05067). It counts as biochemical. As to conditions: for enhancement of CP-induced degradation of FAM-Aβ42 by anti-oxidants: compared with CP only group.
Data set [2] deals with mature iPS neurons. Briefly: Toxicity study with iPS neuronal cells. It counts as cell-based. The following applies: 24 hours, Tuj-1 staining; for neuritic continuity of neurons treated with Aβ oligomers: Aβ Oligomer (20 μM). The essentials:
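Neurons came from iPS cells differentiated from blood stem cells and were used as mature cultures 12 days after seeding. They were treated with Aβ oligomers (20 µM), with or without test compound. Neuronal morphology and neurite continuity were assessed by immunocytochemistry for Tuj-1, a neuronal class III β-tubulin marker.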

Data set [3] in a line: Fluorescence spectra of FAM-Aβ42 during incubation in PBS. Format: physicochemical. The following applies: PBS buffer, 0 to 60 minutes, peptide alone.
For data set [4], the system named is SH-SY5Y cells. As to the kind of experiment: ApopTag fluorescein in situ apoptosis detection assay with Aβ42 oligomers. Format: cell-based. As to conditions: Aβ oligomer (20 μM) and AO (2 μM), 24 hours, compared to the control group.
Data set [5] has as its system hippocampal CA1 area from mouse brain slides. As to the kind of experiment: Extracellular fEPSP recording in hippocampal CA1 of brain slices. As to conditions: 1 hour. The essentials:
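In hippocampal slices, the Schaffer collateral pathway was stimulated once every 15 s with 0.1 ms current pulses. Field potentials were recorded extracellularly in the CA1 stratum radiatum. fEPSP was measured as the negative deflection of the voltage trace from baseline. Maximal amplitude was summarised for four groups: control, Aβ (1 µM), test compound (0.1 µM), and Aβ plus test compound.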

Entries after “also recorded” stand apart in the source; their conditions may differ.

FAM-Aβ42, sequence (P05067 672-713): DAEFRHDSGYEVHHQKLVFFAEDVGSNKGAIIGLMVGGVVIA

Regarding `O=C(O)CN(CCN(CC(=O)O)CC(=O)O)CC(=O)O` [EDTA], the “effect of EDTA on Cu/Vc-induced degradation of FAM-Aβ42” value in data set [1] (Cu(II)/EDTA/Vc (1:10:20), control experiment) is listed as “inhibited the degradation”.

As for `O=C1O[C@H]([C@@H](O)CO)C(O)=C1O` [Vc, Vitamin C], in data set [1] (AO/Vc versus AO), the “degradation enhancement by Vc when incubated with AO” value was “no significant degradation enhancement”.

For the compound `COc1cc(/C=C/C(=O)CC(=O)/C=C/c2ccc(O)c(OC)c2)ccc1O` [curcumin], the “enhancement of CP-induced degradation of FAM-Aβ42 by anti-oxidants” value (from here on “enhancement … by anti-oxidants”) in data set [1] is “neither of these anti-oxidants could enhance the degradation”.

For the compound `NCCc1ccc(O)c(O)c1` [dopamine], the “enhancement … by anti-oxidants” value in data set [1] is “neither of these anti-oxidants could enhance the degradation”.

In the case of `NC[C@H](O)c1ccc(O)c(O)c1` [norepinephrine], in data set [1], the “enhancement … by anti-oxidants” value is listed as “neither of these anti-oxidants could enhance the degradation”.

In the case of `Oc1ccc(/C=C/c2cc(O)cc(O)c2)cc1` [resveratrol], the “enhancement … by anti-oxidants” value in data set [1] is “neither of these anti-oxidants could enhance the degradation”.

As for “Aβ oligomers: Aβ42 oligomers prepared from Aβ42 peptide in F12 media at 4°C for 24 hours [reference compound]”, the “neuritic continuity of neurons treated with Aβ oligomers” value in data set [2] was “apparent broken neuritic segments”; in data set [2] (listed as Aβ Oligomer), “loss of neuritic continuity”.

As to “FAM-Aβ42: a fluorescent dye conjugated Aβ [reference compound]”, the “fluorescence intensity of FAM-Aβ42 during incubation (aggregation-induced fluorescence quenching)” value in data set [3] was “gradually decreasing”.

As for ascorbate oxidase [AO], the “level of cell apoptosis” value in data set [4] is “significantly reduced”. In addition, in data set [2] (Aβ Oligomer (20 μM) and AO (2 μM)), the “neuritic continuity of neurons treated with Aβ oligomers mixed with AO” value is on record as “no apparent broken segments; also recorded: normal length neurites”. The “AO-mediated cleavage of FAM-Aβ42 under N2” value in data set [1] (N2 gas bubbled into the incubation buffer before incubation) is “considerably reduced”. For the same compound, the “cleavage of FAM-Aβ42” value in data set [1] (after 4 hours of incubation with AO) is “more than 50%”. Besides, the “change of fEPSP magnitude by AO alone” value in data set [5] (AO alone (0.1 µM)) was “did not cause significant changes”. Moreover, the “maximal fEPSP amplitude, Ab-AO group” value in data set [5] (slices incubated with 1 µM Ab and 0.1 µM AO, mean ± SE) stood at 3.61± 0.49 mV.

Turning to vitamin E, the “enhancement … by anti-oxidants” value in data set [1] is listed as “neither of these anti-oxidants could enhance the degradation”.
